In ChEMBL document CHEMBL1154278, “Cassiarins C-E, antiplasmodial alkaloids from the flowers of Cassia siamea” (J Nat Prod, 2009):

What was measured:
Plasmodium falciparum = assay: Antimalarial activity against Plasmodium falciparum 3D7 by Giemsa staining; format: functional, organism-based
How it was run: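 P. falciparum 3D7 clone grown in human erythrocyte culture (Trager–Jensen) in 24-well plates. Compounds dissolved in DMSO (final <0.5%) and diluted in RPMI 1640 with 10% human plasma, 25 mM HEPES and 25 mM NaHCO₃ to final 10, 1, 0.1, 0.01, 0.001 µg/mL. Growth read from MeOH-fixed, Giemsa-stained smears; IC50 = 50% growth inhibition versus untreated control.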

HL-60 (Homo sapiens) = assay: Cytotoxicity against human HL-60 cells

Structure (SMILES)	IC50 (Plasmodium falciparum) [µM]	IC50 (HL-60 (Homo sapiens)) [µM]
CC(=O)Cc1cc(O)cc2oc(C)cc(=O)c12	8.6	> 100
Cc1cc2cc(=O)cc3oc(C)cc(o1)c23 [ANHYDROBARAKOL]	4.7	> 100
Cc1cc2cc(O)cc3c2c(n1)CC(C)O3 (configuration not stated) [CASSIARIN C]	24.2	> 100
Cc1cc2cc(O)cc3c2c(n1)C=C(CC1(C)Cc2nc(C)cc4cc(O)cc(c24)O1)O3 (configuration not stated) [CASSIARIN E]	7.3	> 100

The next compounds have a lower IC50 (Plasmodium falciparum) than those just listed; values first:

IC50 (Plasmodium falciparum) [µM]	Structure (SMILES)	IC50 (HL-60 (Homo sapiens)) [µM]
3.6	CC(=O)Cc1cc(O)cc2oc(CC3(C)Cc4nc(C)cc5cc(O)cc(c45)O3)cc(=O)c12 (configuration not stated) [CASSIARIN D]	> 100
2.3	Cc1cc2c3c(cc(=O)cc-3o1)CC(C)O2 (configuration not stated)	> 100
